Data published in ChEMBL document CHEMBL1649137, “Genetic analysis of factors affecting susceptibility of Bacillus subtilis to daptomycin” (2009).
Converted amounts (≈) assume the structure as drawn.

Columns and labels:
Bacillus subtilis [1] = experiment: Antibacterial activity against mprF and pspA gene-deficient Bacillus subtilis CU1065 mutant by liquid growth inhibition assay; format: functional
Outline: (§1)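 Daptomycin MIC by liquid growth inhibition. Overnight cultures diluted 1:100, grown to mid-log, rediluted to 5 × 10^5 CFU/ml in Mueller-Hinton broth with 50 mg/liter Ca2+. At least 10 concentrations near the predicted MIC, plus a no-drug control, added at start; 200 μl. OD600 read every 20 min for 24 h at 37°C with shaking. Inhibition: 24 h OD600 <0.05. MIC is the mode of at least triplicates.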

Bacillus subtilis [2] = experiment: Antibacterial activity against Bacillus subtilis CU1065 mutant with mprF gene overexpression by liquid growth inhibition assay; format: functional; outline: as §1
Bacillus subtilis [3] = experiment: Antibacterial activity against Bacillus subtilis CU1066 with depletion in pgsA gene by liquid growth inhibition assay; format: functional; conditions: CU1065, in the assay text read “CU1065” for “CU1066”
Outline: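 Liquid growth inhibition in Mueller-Hinton broth with 50 mg/liter Ca2+. Overnight cultures diluted 1:100, grown to mid-log, rediluted to 5 × 10^5 CFU/ml, then given at least 10 daptomycin concentrations near the predicted MIC plus a drug-free control. OD600 read every 20 min for 24 h at 37°C with shaking. MIC is the mode of at least triplicates of the lowest concentration giving final OD600 <0.05.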

Bacillus subtilis [4] = experiment: Induction of liaH gene expression in Bacillus subtilis W168 by microarray analysis; format: functional
Outline: (§2)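 W168 grown in Ca2+-supplemented Mueller-Hinton broth at 37°C to OD600 0.4, split, and one half exposed to 1 μg/ml daptomycin for 20 min. Total RNA from three biological replicates; cDNA labeled with Alexa Fluor 555/647 and co-hybridized at 42°C for 16–18 h. Genes with summed intensity <20 or SD > mean were dropped. Fold change is treated/untreated signal, from ≥6 spot measurements.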

Bacillus subtilis [5] = experiment: Induction of liaF gene expression in Bacillus subtilis W168 by microarray analysis; format: functional; outline: as §2
Bacillus subtilis [6] = experiment: Induction of liaR gene expression in Bacillus subtilis W168 by microarray analysis; format: functional; outline: as §2
Bacillus subtilis [7] = experiment: Induction of yqjL gene expression in Bacillus subtilis W168 by microarray analysis; format: functional; outline: as §2
Bacillus subtilis [8] = experiment: Induction of ydaH gene expression in Bacillus subtilis W168 by microarray analysis; format: functional; outline: as §2
Bacillus subtilis [9] = experiment: Induction of yebC gene expression in Bacillus subtilis W168 by microarray analysis; format: functional; outline: as §2
Bacillus subtilis [10] = experiment: Induction of ywaC gene expression in Bacillus subtilis W168 by microarray analysis; format: functional
Outline: (§3)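 W168 cultures in Mueller-Hinton broth with 50 mg/liter Ca2+, 37°C with shaking, grown to mid-log phase (OD600 0.4) from a 1:1,000 overnight dilution. Split: one half given 1 μg/ml daptomycin for 20 min, the other left untreated. Total RNA from three biological replicates; cDNA labeled with Alexa Fluor 555 or 647 and hybridized 16 to 18 h at 42°C. Induction = treated/untreated signal intensity, duplicate spots on three arrays.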

Bacillus subtilis [11] = experiment: Induction of bcrC gene expression in Bacillus subtilis W168 by microarray analysis; format: functional; outline: as §2
Bacillus subtilis [12] = experiment: Induction of maf gene expression in Bacillus subtilis W168 by microarray analysis; format: functional; outline: as §2
Bacillus subtilis [13] = experiment: Induction of murG gene expression in Bacillus subtilis W168 by microarray analysis; format: functional; outline: as §2
Bacillus subtilis [14] = experiment: Induction of murB gene expression in Bacillus subtilis W168 by microarray analysis; format: functional; outline: as §2
Bacillus subtilis [15] = experiment: Induction of yuaF gene expression in Bacillus subtilis W168 by microarray analysis; format: functional; outline: as §2
Bacillus subtilis [16] = experiment: Induction of yxjI gene expression in Bacillus subtilis W168 by microarray analysis; format: functional; outline: as §3
Bacillus subtilis [17] = experiment: Induction of ydjP gene expression in Bacillus subtilis W168 by microarray analysis; format: functional; outline: as §2
Bacillus subtilis [18] = experiment: Induction of yoeB gene expression in Bacillus subtilis W168 by microarray analysis; format: functional; outline: as §2
Bacillus subtilis [19] = experiment: Induction of sdpI gene expression in Bacillus subtilis W168 by microarray analysis; format: functional; outline: as §2
Bacillus subtilis [20] = experiment: Induction of yocH gene expression in Bacillus subtilis W168 by microarray analysis; format: functional; outline: as §2
Bacillus subtilis [21] = experiment: Decrease in fabHA gene expression in Bacillus subtilis W168 by microarray analysis; format: functional; outline: as §2
Bacillus subtilis [22] = experiment: Decrease in yvkN gene expression in Bacillus subtilis W168 by microarray analysis; format: functional; outline: as §2
Bacillus subtilis [23] = experiment: Decrease in yvzA gene expression in Bacillus subtilis W168 by microarray analysis; format: functional; outline: as §2
Bacillus subtilis [24] = experiment: Decrease in yvpB gene expression in Bacillus subtilis W168 by microarray analysis; format: functional; outline: as §2
Bacillus subtilis [25] = experiment: Decrease in ywdE gene expression in Bacillus subtilis W168 by microarray analysis; format: functional; outline: as §2
Bacillus subtilis [26] = experiment: Decrease in yknU gene expression in Bacillus subtilis W168 by microarray analysis; format: functional; outline: as §2
Bacillus subtilis [27] = experiment: Decrease in hutM gene expression in Bacillus subtilis W168 by microarray analysis; format: functional; outline: as §2
Bacillus subtilis [28] = experiment: Decrease in rpmB gene expression in Bacillus subtilis W168 by microarray analysis; format: functional; outline: as §2
Bacillus subtilis [29] = experiment: Decrease in yisY gene expression in Bacillus subtilis W168 by microarray analysis; format: functional; outline: as §2
Bacillus subtilis [30] = experiment: Decrease in yxeM gene expression in Bacillus subtilis W168 by microarray analysis; format: functional; outline: as §2
Bacillus subtilis [31] = experiment: Antibacterial activity against liaIH and mprF gene-deficient Bacillus subtilis W168 mutant by liquid growth inhibition assay; format: functional; outline: as §1
Bacillus subtilis [32] = experiment: Antibacterial activity against yhcYZ gene-deficient Bacillus subtilis CU1065 mutant by liquid growth inhibition assay; format: functional; outline: as §1
Bacillus subtilis [33] = experiment: Antibacterial activity against sigXM gene-deficient Bacillus subtilis CU1065 double mutant by liquid growth inhibition assay; format: functional; outline: as §1
Bacillus subtilis [34] = experiment: Antibacterial activity against pspA gene-deficient Bacillus subtilis CU1065 mutant by liquid growth inhibition assay; format: functional; outline: as §1
Bacillus subtilis [35] = experiment: Antibacterial activity against liaH, pspA and sigW gene-deficient Bacillus subtilis CU1065 mutant by liquid growth inhibition assay; format: functional; outline: as §1
Bacillus subtilis [36] = experiment: Antibacterial activity against liaH and pspA gene-deficient Bacillus subtilis CU1065 mutant by liquid growth inhibition assay; format: functional; outline: as §1
Bacillus subtilis [37] = experiment: Antibacterial activity against liaIH and pspA gene-deficient Bacillus subtilis CU1065 mutant by liquid growth inhibition assay; format: functional; outline: as §1
Bacillus subtilis [38] = experiment: Antibacterial activity against sigXM and liaIH gene-deficient Bacillus subtilis CU1065 mutant by liquid growth inhibition assay; format: functional; outline: as §1
Bacillus subtilis [39] = experiment: Antibacterial activity against Bacillus subtilis W168 mutant with alteration in membrane composition at 25 degC by liquid growth inhibition assay; format: functional
Outline: (§4)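 Mid-log cells diluted to 5 × 10^5 CFU/ml in Mueller-Hinton broth with 50 mg/liter Ca2+. At least 10 concentrations near the predicted MIC, plus an untreated control, present from the start. Growth followed by OD600. Inhibition: final 24 h OD600 <0.05. MIC is the mode of at least triplicates.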

Bacillus subtilis [40] = experiment: Antibacterial activity against des gene-deficient Bacillus subtilis W168 mutant with alteration in membrane composition at 25 degC by liquid growth inhibition assay; format: functional; outline: as §4
Bacillus subtilis [41] = experiment: Antibacterial activity against pssA gene-deficient Bacillus subtilis CU1065 mutant by liquid growth inhibition assay; format: functional; outline: as §1
Bacillus subtilis [42] = experiment: Antibacterial activity against psd gene-deficient Bacillus subtilis CU1065 mutant by liquid growth inhibition assay; format: functional; outline: as §1
Bacillus subtilis [43] = experiment: Increase in yfiC gene expression in Bacillus subtilis W168 by microarray analysis

CCCCCCCCCC(=O)N[C@@H](Cc1c[nH]c2ccccc12)C(=O)N[C@H](CC(N)=O)C(=O)N[C@@H](CC(=O)O)C(=O)N[C@@H]1C(=O)NCC(=O)N[C@@H](CCCN)C(=O)N[C@@H](CC(=O)O)C(=O)N[C@H](C)C(=O)N[C@@H](CC(=O)O)C(=O)NCC(=O)N[C@H](CO)C(=O)N[C@@H]([C@H](C)CC(=O)O)C(=O)N[C@@H](CC(=O)c2ccccc2N)C(=O)O[C@@H]1C
MIC (Bacillus subtilis [1]): 0.5 µg/mL (≈ 0.309 µM)
MIC (Bacillus subtilis [2]): 1.3 µg/mL (≈ 0.802 µM)
MIC (Bacillus subtilis [3]): 8 µg/mL (≈ 4.94 µM)
fold change (FC) (Bacillus subtilis [4]): 1336
fold change (FC) (Bacillus subtilis [5]): 149
fold change (FC) (Bacillus subtilis [6]): 75
fold change (FC) (Bacillus subtilis [7]): 7.8
fold change (FC) (Bacillus subtilis [8]): 6.2
fold change (FC) (Bacillus subtilis [9]): 3.6
fold change (FC) (Bacillus subtilis [10]): 3.5
fold change (FC) (Bacillus subtilis [11]): 3.1
fold change (FC) (Bacillus subtilis [12]): 2.5
fold change (FC) (Bacillus subtilis [13]): 2.4
fold change (FC) (Bacillus subtilis [14]): 2
fold change (FC) (Bacillus subtilis [15]): 4.8
fold change (FC) (Bacillus subtilis [16]): 2.1
fold change (FC) (Bacillus subtilis [17]): 2
fold change (FC) (Bacillus subtilis [18]): 2.1
fold change (FC) (Bacillus subtilis [19]): 8.9
fold change (FC) (Bacillus subtilis [20]): 0.5
fold change (FC) (Bacillus subtilis [21]): 2.3
fold change (FC) (Bacillus subtilis [22]): 26
fold change (FC) (Bacillus subtilis [23]): 10
fold change (FC) (Bacillus subtilis [24]): 14
fold change (FC) (Bacillus subtilis [25]): 9.9
fold change (FC) (Bacillus subtilis [26]): 7.8
fold change (FC) (Bacillus subtilis [27]): 3.2
fold change (FC) (Bacillus subtilis [28]): 0.5
fold change (FC) (Bacillus subtilis [29]): 0.5
fold change (FC) (Bacillus subtilis [30]): 0.4
MIC (Bacillus subtilis [31]): 0.2 µg/mL (≈ 0.123 µM)
MIC (Bacillus subtilis [32]): 0.8 µg/mL (≈ 0.494 µM)
MIC (Bacillus subtilis [33]): 0.6 µg/mL (≈ 0.37 µM)
MIC (Bacillus subtilis [34]): 1 µg/mL (≈ 0.617 µM)
MIC (Bacillus subtilis [35]): 0.2 µg/mL (≈ 0.123 µM)
MIC (Bacillus subtilis [36]): 0.2 µg/mL (≈ 0.123 µM)
MIC (Bacillus subtilis [37]): 0.2 µg/mL (≈ 0.123 µM)
MIC (Bacillus subtilis [38]): 0.2 µg/mL (≈ 0.123 µM)
MIC (Bacillus subtilis [39]): 0.7 µg/mL (≈ 0.432 µM)
MIC (Bacillus subtilis [40]): 0.4 µg/mL (≈ 0.247 µM)
MIC (Bacillus subtilis [41]): 1 µg/mL (≈ 0.617 µM)
MIC (Bacillus subtilis [42]): 1 µg/mL (≈ 0.617 µM)
fold change (FC) (Bacillus subtilis [43]): 3.5
